Measured values from ChEMBL document CHEMBL1649351, “Synthesis, in vitro antimicrobial and in vivo antitumor evaluation of novel pyrimidoquinolines and its nucleoside derivatives” (Eur J Med Chem, 2011).

Legend:
Bacillus subtilis = experiment: Antibacterial activity against Bacillus subtilis at 50 mg/disk after 24 to 28 hrs by agar disk diffusion method; format: functional
Lactococcus lactis = experiment: Antibacterial activity against Streptococcus lactis at 50 mg/disk after 24 to 28 hrs by agar disk diffusion method; format: functional
Escherichia coli = experiment: Antibacterial activity against Escherichia coli at 50 mg/disk after 24 to 28 hrs by agar disk diffusion method; format: functional
Pseudomonas aeruginosa = experiment: Antibacterial activity against Pseudomonas aeruginosa at 50 mg/disk after 24 to 28 hrs by agar disk diffusion method; format: functional
Candida albicans = experiment: Antifungal activity against Candida albicans at 50 mg/disk after 5 days by agar disk diffusion method; format: functional
Nakaseomyces glabratus = experiment: Antifungal activity against Candida glabrata at 50 mg/disk after 5 days by agar disk diffusion method; format: functional
HepG2 [1] = experiment: Antitumor activity against human HepG2 cells xenografted in Swiss albino mouse assessed as increase of mouse survival at 10 ug/kg, ip for 10 days (reference value: 22 +/- 1.90 day); format: functional
HepG2 [2] = experiment: Antitumor activity against human HepG2 cells xenografted in Swiss albino mouse assessed as increase mouse life span at 10 ug/kg, ip for 10 days relative to control; format: functional
HeLa [3] = experiment: Antitumor activity against human HeLa cells xenografted in Swiss albino mouse assessed as increase of mouse survival at 10 ug/kg, ip for 10 days (reference value: 22 +/- 1.90 day); format: functional
HeLa [4] = experiment: Antitumor activity against human HeLa cells xenografted in Swiss albino mouse assessed as increase mouse life span at 10 ug/kg, ip for 10 days relative to control; format: functional
Mus musculus [5] = experiment: Acute toxicity in human HepG2 cells xenografted ip dosed Swiss albino mouse assessed as mortality measured up to 2 weeks; format: organism-based; conditions: in vivo, 336 h
Method in brief: (§1)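 Adult Swiss albino mice were fasted 12 h and randomised into groups of 10. Each group got one i.p. dose from a graded series, given at 1 ml/kg body weight; controls got vehicle alone. Food and water were returned right after dosing. Mortality was followed for up to two weeks, and LD50 was taken as the dose giving 50% mortality.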

Mus musculus [6] = experiment: Acute toxicity in human HeLa cells xenografted ip dosed Swiss albino mouse assessed as mortality measured up to 2 weeks; format: organism-based; conditions: in vivo, 336 h; method in brief: as §1

SMILES | diameter of the inhibition zone (DIZ) (Bacillus subtilis) [mm] | diameter of the inhibition zone (DIZ) (Lactococcus lactis) [mm] | diameter of the inhibition zone (DIZ) (Escherichia coli) [mm] | diameter of the inhibition zone (DIZ) (Pseudomonas aeruginosa) [mm] | diameter of the inhibition zone (DIZ) (Candida albicans) [mm] | diameter of the inhibition zone (DIZ) (Nakaseomyces glabratus) [mm] | Survival (HepG2 [1]) [days] | Activity (HepG2 [2]) [%] | Survival (HeLa [3]) [days] | Activity (HeLa [4]) [%] | LD50 (Mus musculus [5]) [mg/kg] | LD50 (Mus musculus [6]) [mg/kg]
CC1(C)CC(=O)C2=C(C1)Nc1nc3[nH]nc(-c4ccc(Cl)cc4)n3c(=O)c1C2c1ccc([N+](=O)[O-])cc1 (stereo not drawn) | 18 | 15 | 18 | 17 | 9 | 7 | 36 | 51 | 34 | 57 | 0.095 | 0.089
CSc1nc2c(c(=O)n1C)C(c1ccc([N+](=O)[O-])cc1)C1=C(CC(C)(C)CC1=O)N2 (stereo not drawn) | 15 | 13 | 15 | 14 | 8 | 6 | 34 | 50 | 28 | 48 | 0.098 | 0.111
CSc1nc2c(c(=O)[nH]1)C(c1ccc([N+](=O)[O-])cc1)C1=C(CC(C)(C)CC1=O)N2[C@@H]1O[C@H](CO)[C@@H](O)[C@H](O)[C@H]1O (stereo partly drawn) | 21 | 19 | 23 | 23 | 8 | 9 | 38 | 60 | 36 | 61 | 0.115 | 0.119
CSc1nc2c(c(=O)n1C)C(c1ccc([N+](=O)[O-])cc1)C1=C(CC(C)(C)CC1Cl)N2 (stereo not drawn) | 14 | 13 | 15 | 14 | 10 | 9 | 33 | 48 | 31 | 45 | 0.1 | 0.103
CC1(C)CC(=O)C2=C(C1)Nc1nc(Nn3c(=O)c4cc5c(=O)n(Nc6nc7c(c(=O)[nH]6)C(c6ccc([N+](=O)[O-])cc6)C6=C(CC(C)(C)CC6=O)N7)c(=O)c5cc4c3=O)[nH]c(=O)c1C2c1ccc([N+](=O)[O-])cc1 (stereo not drawn) | 22 | 25 | 23 | 22 | 13 | 12 | 38 | 58 | 29 | 53 | 0.099 | 0.099
Cc1cn2c(=O)c3c(nc2n1N)NC1=C(C(=O)CC(C)(C)C1)C3c1ccc([N+](=O)[O-])cc1 (stereo not drawn) | 19 | 22 | 24 | 23 | 9 | 10 | 37 | 56 | 34 | 51 | 0.093 | 0.09
CC1(C)CC(=O)C2=C(C1)Nc1nc(NN)[nH]c(=O)c1C2c1ccc([N+](=O)[O-])cc1 (stereo not drawn) | 15 | 15 | 15 | 15 | 9 | 8 | 28 | 31 | 29 | 38 | 0.089 | 0.1
CSc1nc2c(c(=O)[nH]1)C(c1ccc([N+](=O)[O-])cc1)C1=C(CC(C)(C)CC1=O)N2[C@@H]1OC[C@@H](O)[C@@H](O)[C@@H]1O (stereo partly drawn) | 20 | 18 | 24 | 23 | 7 | 8 | 37 | 60 | 38 | 66 | 0.11 | 0.116
CC1(C)CC(=O)C2=C(C1)Nc1nc(N)[nH]c(=O)c1C2c1ccc([N+](=O)[O-])cc1 (stereo not drawn) | 25 | 20 | 27 | 23 | 9 | 9 | 35 | 49 | 31 | 50 | 0.095 | 0.09
CC1(C)CC(=O)C2=C(C1)Nc1nc(N/N=C\c3ccc(Cl)cc3)[nH]c(=O)c1C2c1ccc([N+](=O)[O-])cc1 (stereo not drawn) | 16 | 17 | 18 | 17 | 7 | 6 | 37 | 53 | 32 | 50 | 0.096 | 0.09
CSc1nc2c(c(=O)[nH]1)C(c1ccc([N+](=O)[O-])cc1)C1=C(CC(C)(C)CC1=O)N2[C@@H]1O[C@H](COC(C)=O)[C@@H](OC(C)=O)[C@H](OC(C)=O)[C@H]1OC(C)=O (stereo partly drawn) | 20 | 20 | 23 | 22 | 8 | 8 | 36 | 66 | 37 | 61 | 0.109 | 0.111
CC1(C)CC(=O)C2=C(C1)Nc1nc3n(N)c(-c4ccccc4)cn3c(=O)c1C2c1ccc([N+](=O)[O-])cc1 (stereo not drawn) | 20 | 20 | 23 | 23 | 8 | 6 |  |  |  |  |  | 
